Screening results as filed in PubChem BioAssay.
697 NFkB inh: inhibitors of the PMA/ionomycin-induced NF-kB reporter in 697 B cells | 330,000 compounds, 0.33% hits | inhibition, % at 4 µM | 697 B-cell NF-kB luciferase reporter, 16 h; in the data active = inhibition above about 35%
Jurkat NFkB inh: inhibitors of the PMA/ionomycin-induced NF-kB reporter in Jurkat cells | 330,000 compounds, 0.53% hits | PMA/ionomycin-induced NF-kB luciferase reporter, luminescence | AID 435003 | inhibition, % at 4 µM; in the data active = inhibition above about 50%
GalR3 antagonist: human GalR3 antagonism; 360,000 compounds, 0.44% hits; AID 651719; O60755; HEK293 GalR3-CNG cAMP membrane potential fluorescence; galR3 body fused to GalR1 C-terminus; inhibition, % at 3 µM;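 active = inhibition above the screen-wide average plus 3 SD, cut at about 13% in these data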;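 also: forskolin and galanin both at EC90 stimulate the cells; cAMP rise reported by CNG channel membrane potential dye signal; 0% = forskolin plus galanin with DMSO and 100% = forskolin alone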
Target sequence (O60755 1-299 limits assumed): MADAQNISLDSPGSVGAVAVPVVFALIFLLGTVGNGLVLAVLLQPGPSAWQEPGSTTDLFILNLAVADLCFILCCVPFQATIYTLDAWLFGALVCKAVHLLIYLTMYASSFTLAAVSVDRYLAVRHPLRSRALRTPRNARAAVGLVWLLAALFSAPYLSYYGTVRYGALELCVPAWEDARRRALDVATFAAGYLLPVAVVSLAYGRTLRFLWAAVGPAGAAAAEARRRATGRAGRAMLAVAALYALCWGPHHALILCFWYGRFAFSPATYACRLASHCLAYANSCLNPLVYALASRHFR
NR2E3 ag-1: activates human NR2E3 receptor | CHO-S Gal4-NCOR/VP16-NR2E3 two-hybrid, luciferase | 360,000 compounds, 0.35% hits | AID 602229 | Q9Y5X4 | inhibition of corepressor binding, % at 3.98 µM;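 active = inhibition above the mean of all tested compounds plus 3 SD, cut at about 70% in these data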;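 also: 0% = DMSO with NR2E3 transfected cells and 100% = cells lacking NR2E3 construct; higher means lower luciferase signal from less NR2E3 corepressor binding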
Target sequence (Q9Y5X4 whole entry, looked up, the tested form may be a part): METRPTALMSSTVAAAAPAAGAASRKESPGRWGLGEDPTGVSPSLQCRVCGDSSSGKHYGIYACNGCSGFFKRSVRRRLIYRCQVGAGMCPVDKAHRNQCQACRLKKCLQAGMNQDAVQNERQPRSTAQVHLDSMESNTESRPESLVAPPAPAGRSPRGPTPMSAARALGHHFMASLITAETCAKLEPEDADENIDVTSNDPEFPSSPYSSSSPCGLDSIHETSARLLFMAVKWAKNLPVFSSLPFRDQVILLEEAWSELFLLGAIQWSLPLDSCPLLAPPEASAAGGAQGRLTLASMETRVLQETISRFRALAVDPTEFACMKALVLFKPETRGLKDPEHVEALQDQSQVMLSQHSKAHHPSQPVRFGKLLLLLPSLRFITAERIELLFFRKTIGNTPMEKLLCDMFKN
Gli-Sufu antag: Gli-Sufu pathway antagonism; inhibition, % at 5 µM; 340,000 compounds, 0.74% hits; AID 588413; Sufu-KO-LIGHT fibroblasts, Gli luciferase reporter luminescence;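 active = inhibition above about 55%, limit read from the data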;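 also: 0% = DMSO-treated cells and 100% = wells with medium but no cells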
NR2E3 ag-2: activates human photoreceptor nuclear receptor NR2E3 | GST-NR2E3/biotin-RetCOR TR-FRET, 1536-well | 320,000 compounds, 0.12% hits | inhibition of corepressor binding, % at 4.78 µM | Q9Y5X4;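 active = percent inhibition above the cutoff of mean plus 3 SD of all tested compounds, set per screening campaign, cut at about 20% in these data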;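 also: 0% = DMSO wells and 100% = biotin wells as full block of FRET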
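Material: NR2E3–RetCOR corepressor complex / Incubation: Compound–protein incubation for 5 h at 4 °C / Dosing: compound at 4.8 µM, single dose / Detection: time-resolved FRET / Benchmarks: high control biotin, low control 0.6% DMSO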
NR2E3 ag confirm: NR2E3 agonism confirmed in two-hybrid assay. shares compounds with NR2E3 ag-1. 2,300 compounds, 51% hits. CHO-S mammalian two-hybrid NR2E3-NCOR, luciferase luminescence. inhibition, % at 3.98 µM;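 active = average inhibition above a cutoff equal to the mean inhibition of all tested compounds plus one SD, cut at about 70% in these data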;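 also: 0% = DMSO in NR2E3 cells and 100% = DMSO in cells lacking NR2E3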
GAL4-VP16 luc: reduces GAL4-VP16 reporter signal in NR2E3 counterscreen | shares compounds with NR2E3 ag-1 | CHO-S GAL4-VP16 luciferase reporter, luminescence | inhibition, % at 3.98 µM | 2,300 compounds, 29% hits | AID 624379;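 active = mean inhibition above a cutoff equal to the average over all tested compounds plus one standard deviation, cut at about 70% in these data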;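 also: luciferase from a UAS reporter driven by GAL4-VP16 transactivation; 0% = DMSO with VP16-transfected cells and 100% = DMSO with cells lacking VP16; higher means less reporter light so more repression of VP16 activity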
Numbers without * were called inactive. Compounds with a hit are over-represented: about 1.8% of the library has one in this group of screens.

Screening Cc1ccc2nc3n(c(=O)c2c1)-c1ccccc1C(=O)NC3CC(C)C (stereo not drawn) returned GalR3 antagonist -4.
For O=C(N[C@H](C(=O)N1CCC[C@H]1C(=O)NCCc1ccccc1Cl)c1ccccc1)c1ccc(Cl)cc1Cl the results were GalR3 antagonist -6.
For Cc1ccc(S(=O)(=O)NCc2ccccc2)cc1C(=O)NCCc1ccc(S(N)(=O)=O)cc1 the results were 697 NFkB inh 7, Jurkat NFkB inh 6, GalR3 antagonist -6, NR2E3 ag-1 58, Gli-Sufu antag -3, NR2E3 ag-2 5, NR2E3 ag confirm 4 and GAL4-VP16 luc 1.
Screening Cc1ccc(S(=O)(=O)c2c(C)c(C)c(C)[nH]c2=O)cc1 returned 697 NFkB inh 15, Jurkat NFkB inh -5, GalR3 antagonist -11, NR2E3 ag-1 5, Gli-Sufu antag 1 and NR2E3 ag-2 0.
Screening Cc1cccc(CSc2cccc3cccnc23)c1 returned 697 NFkB inh -50, Jurkat NFkB inh 13, GalR3 antagonist -3, NR2E3 ag-1 88*, Gli-Sufu antag 8, NR2E3 ag-2 3, NR2E3 ag confirm -51 and GAL4-VP16 luc -104.
`c1ccc(CNc2nc(NCc3ccccc3)c3sccc3n2)cc1` gave GalR3 antagonist -10, NR2E3 ag-1 63, NR2E3 ag confirm 74* and GAL4-VP16 luc 61.
Cc1ccc(-n2nc3c(=O)n(C(C)C(=O)NCCCc4ccccc4)nc(C)c3c2C)cc1 (stereo not drawn) was read as 697 NFkB inh -20, Jurkat NFkB inh 11, GalR3 antagonist -9, NR2E3 ag-1 51, Gli-Sufu antag 16, NR2E3 ag-2 -3, NR2E3 ag confirm 19 and GAL4-VP16 luc 38.
O=C(CN1C(=O)NC2(CCCCCC2)C1=O)Nc1ccc(OC(F)(F)F)cc1 was read as GalR3 antagonist -4 and NR2E3 ag-1 23.
For Cc1cc(C(=O)COC(=O)c2cc(O)c3ccccc3c2O)c(C)n1CC1CCCO1 (stereo not drawn) the results were NR2E3 ag-1 21 and Gli-Sufu antag 7.
`Cc1cc(Cl)ccc1C(O)c1ncc(-c2ccc(F)cc2)[nH]1` (stereo not drawn) gave NR2E3 ag-1 59, NR2E3 ag confirm 6 and GAL4-VP16 luc 32.
For Cc1nc2ccc(NS(=O)(=O)c3c(F)cc(F)cc3Br)cc2s1 the results were 697 NFkB inh -18, Jurkat NFkB inh 7, GalR3 antagonist -8, NR2E3 ag-1 75*, Gli-Sufu antag -6, NR2E3 ag-2 2, NR2E3 ag confirm 72* and GAL4-VP16 luc 62.
Screening COC(=O)c1nc(N)sc1-c1ccc(Cl)c(Cl)c1 returned 697 NFkB inh 13, Jurkat NFkB inh 3, GalR3 antagonist 7, NR2E3 ag-1 -31, Gli-Sufu antag 1 and NR2E3 ag-2 0.
Screening CC(C)CCCCCCCCCCCCC(=O)NCC(=O)NC1C(C)OC(Nc2ncnc3nc[nH]c23)C(O)C1O (stereo not drawn) returned GalR3 antagonist -7, NR2E3 ag-1 72*, Gli-Sufu antag 70*, NR2E3 ag confirm 98* and GAL4-VP16 luc 97*.
For O=C(Nc1ccc(F)cc1)OC[C@@H]1CSCCS(=O)(=O)N1 the results were GalR3 antagonist -4.
Screening COc1ccc(/C=N/Nc2cc(C)nc3c(C)cccc23)cc1 returned 697 NFkB inh -31, Jurkat NFkB inh -46, GalR3 antagonist -6, NR2E3 ag-1 -4, Gli-Sufu antag 33 and NR2E3 ag-2 2.
O=C(NCc1ccccn1)c1ccc2c(=O)n3nc(Nc4ccccc4)sc3nc2c1 was read as 697 NFkB inh -3, Jurkat NFkB inh 20, GalR3 antagonist -2, NR2E3 ag-1 -15, Gli-Sufu antag 4 and NR2E3 ag-2 5.
Screening O=C(Nc1ccc(N2CCCCCC2)cc1)c1ccccc1Cl returned 697 NFkB inh -104, Jurkat NFkB inh -26, GalR3 antagonist -5, NR2E3 ag-1 -173, Gli-Sufu antag -77 and NR2E3 ag-2 1.
CCNc1nc(NCC)nc(-n2nc(C)cc2C)n1 was read as 697 NFkB inh 9, Jurkat NFkB inh 1, GalR3 antagonist -4, NR2E3 ag-1 55, Gli-Sufu antag -2, NR2E3 ag-2 1, NR2E3 ag confirm -5 and GAL4-VP16 luc -8.
Cc1ccc(C(=O)N2CCC[C@@H]2C(=O)N2CCC[C@@H]2C(=O)NCc2ccccc2)cc1C was read as GalR3 antagonist 1.
CCCC(=O)N1CCN(c2ccc(NC(=O)c3cc4ccccc4o3)cc2Cl)CC1 was read as 697 NFkB inh -60, Jurkat NFkB inh 40, GalR3 antagonist -2, NR2E3 ag-1 51, Gli-Sufu antag 1, NR2E3 ag-2 2, NR2E3 ag confirm 40 and GAL4-VP16 luc 26.
For CC(C)(C)c1cc(N2CCOCC2)n2ncc(-c3ccc(Cl)cc3)c2n1 the results were 697 NFkB inh -11, Jurkat NFkB inh -16, GalR3 antagonist -9, NR2E3 ag-1 -15, Gli-Sufu antag -21 and NR2E3 ag-2 2.
O=C(C[n+]1ccccc1)c1ccc(-c2ccccc2)cc1 was read as 697 NFkB inh -5, Jurkat NFkB inh -4, GalR3 antagonist -4, NR2E3 ag-1 12, Gli-Sufu antag 11 and NR2E3 ag-2 0.
CC(=O)c1ccc(OCc2cc(C(=O)N3CCC(c4ccncc4)CC3)no2)cc1 was read as 697 NFkB inh -23, Jurkat NFkB inh 22, GalR3 antagonist -4, NR2E3 ag-1 90*, Gli-Sufu antag 41, NR2E3 ag-2 -4, NR2E3 ag confirm 71* and GAL4-VP16 luc 74*.
For c1ccc(CNc2nc(-c3ccccn3)nc3ccccc23)cc1 the results were 697 NFkB inh 1, Jurkat NFkB inh -5, GalR3 antagonist -10, NR2E3 ag-1 95*, Gli-Sufu antag 13, NR2E3 ag-2 -3, NR2E3 ag confirm 99* and GAL4-VP16 luc 59.
